From article PMC3557458 (Journal of molecular biology, 2012)
“Also recorded” adds a separate entry of the source. Blank lines part the entries; values can stand above or below the molecule they belong to.

Experiments:
Bim and Bad BH3 peptides = assay type: binding, human; conditions: FP competition, Bim-22 and Bad-22, Ki relative to Bcl-xL
Summary of the method: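 His6-tagged Bcl-xL variants (E. coli RP3098, Ni-NTA under native conditions) at 50 nM with 15 nM fluorescein-labelled peptide, which varied by variant, competed against serially diluted unlabelled peptide. Equilibrated ≥3 hr at ~25 °C; anisotropy read in duplicate. Ki values were fitted using direct-binding Kd values, then normalized to averaged parent-protein Ki.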

[1] = molecular target: recombinant native Bcl-xL (human) (UniProt Q07817); assay: fluorescence polarisation
RX1, recombinant (human) = RX1, recombinant (human) (UniProt Q07817); assay: fluorescence polarisation
[2] = molecular target: recombinant native Bcl-xL (human, UniProt Q07817-1 1-209); assay: fluorescence polarisation
RX1 = RX1 (Homo sapiens, UniProt Q07817, A142G/F105L/F146A/L130I/Q111G/Q125V/S122I/V126A/Y101H); assay type: binding; conditions: from Ki values of RX1 and Bcl-xL for Bim-22 and Bad-22
[3] = test system: fluoresceinated Bim vs. Bad BH3; assay: Fluorescence polarization direct binding of fluoresceinated Bim vs. Bad BH3; parameters: species or system human; conditions: labeled peptide 5 nM, at least 1 hr, ~25 °C

Chain of recombinant native Bcl-xL (Q07817 1-209): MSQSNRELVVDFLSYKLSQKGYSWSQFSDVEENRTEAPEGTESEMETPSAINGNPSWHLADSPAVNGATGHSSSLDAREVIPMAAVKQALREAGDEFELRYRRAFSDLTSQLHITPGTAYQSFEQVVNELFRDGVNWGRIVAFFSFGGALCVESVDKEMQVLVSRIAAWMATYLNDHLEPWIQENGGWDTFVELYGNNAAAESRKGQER

Molecule: A104M: Bcl-xL point mutant A104M (not in RX1)
Bad vs. Bim binding preference of point mutation in the context of Bcl-xL (Bim and Bad BH3 peptides): confirmed to be specific

Molecule: F105L: Bcl-xL point mutant F105L
Bad vs. Bim binding preference of point mutation in the context of Bcl-xL (Bim and Bad BH3 peptides): favored Bim binding over Bad

Molecule: F146A: Bcl-xL point mutant F146A
Bad vs. Bim binding preference of point mutation in the context of Bcl-xL (Bim and Bad BH3 peptides): did not confer specificity

Molecule: S122I: Bcl-xL point mutant, Ser 122 to Ile
Bad vs. Bim binding preference of point mutation in the context of Bcl-xL (Bim and Bad BH3 peptides): preferred binding Bad over Bim; also recorded: confirmed to be specific

Molecule: V126A: Bcl-xL point mutant V126A
Bad vs. Bim binding preference of point mutation in the context of Bcl-xL (Bim and Bad BH3 peptides): preferred binding Bad over Bim

The remaining lines, values ahead:

Bad vs. Bim binding preference of point mutation in the context of Bcl-xL (Bim and Bad BH3 peptides): preferred binding Bad over Bim
Molecule: A142G: Bcl-xL point mutant A142G

Ki [1]: 2 nM
Ki (RX1, recombinant (human)): 33 nM
Molecule: Bad-22, Bad BH3 peptide of 22 residues

Ki [1]: 3 nM
Ki (RX1, recombinant (human)): > 50000 nM
Molecule: Bim-22, Bim BH3 peptide of 22 residues

Bad vs. Bim binding preference of point mutation in the context of Bcl-xL (Bim and Bad BH3 peptides): shown not to be
Molecule: L130I: Bcl-xL point mutant L130I

Ki [2]: < 0.1 nM
Molecule: LWAAQRYGRELRRMSDEFVDSFKKGLPR (peptide, UniProt Q92934 104-131, looked up) [Bad-28, recombinant Bad BH3 28-mer peptide]

specificity increase for Bad BH3 over Bim BH3 relative to native Bcl-xL (RX1): ≥ 1,000 fold
preference for binding Bad over Bim, direct binding [3]: strong preference
B1: RX1: Re-designed Bcl-xL variant: Y101H, F105L, Q111G, S122I, Q125V, V126A, L130I, A142G, F146A (protein)
chain: MSQSNRELVVDFLSYKLSQKGYSWSQFSDVEENRTEAPEGTESEMETPSAINGNPSWHLADSPAVNGATGHSSSLDAREVIPMAAVKQALREAGDEFELRHRRALSDLTSGLHITPGTAYQIFEVAVNEIFRDGVNWGRIVGFFSAGGALCVESVDKEMQVLVSRIAAWMATYLNDHLEPWIQENGGWDTFVELYGNNAAAESRKGQER
modifications: left off: His6, end not stated, state not stated

Ki [2]: < 0.1 nM
Molecule: EQWAREIGAQLRRMADDLNAQYERRRQE [PUMA BH3 peptide]
